According to paper PMC9476207 (ACS Omega, 2022):

Key:
Experiment in all cases: NCI-60 single-dose antiproliferative screen
Assay type in all cases: cell-based
CCRF-CEM = settings: Homo sapiens, 48 h, read-out: growth percent
Outline: (§1)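 NCI-60 protocol. Lines were grown in RPMI 1640 with 5% FBS and 2 mM L-glutamine, plated and incubated 24 h at 37 °C; time-zero plates were TCA-fixed. The test compound was dissolved in DMSO, diluted in medium with 50 μg/mL gentamicin and given once at a final 10^-5 M (DMSO control) for 48 h. Cells were fixed with cold TCA (1 h, 4 °C) and stained with 0.4% SRB in 1% acetic acid for 10 min. Dye was dissolved in 10 mM Trizma base and read at 515 nm. Growth percent was calculated from time-zero, test and control ODs.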

K-562 = settings: Homo sapiens, K562, 48 h, read-out: growth percent
Outline: as §1

RPMI-8226 = settings: Homo sapiens, RPMI-8226, 48 h, read-out: growth percent
Outline: as §1

SR = settings: Homo sapiens, 48 h, read-out: growth percent
Outline: (§2)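 Cells grown in RPMI 1640 with 5% FBS and 2 mM L-glutamine, plated and held 24 h at 37 °C; time-zero plates TCA-fixed. DMSO stocks were diluted in gentamicin-containing medium to a final 10^-5 M, with a DMSO-only control. Exposure 48 h, 5% CO2. Adherent cells TCA-fixed 1 h at 4 °C, stained with 0.4% SRB, solubilised in 10 mM Trizma base, read at 515 nm. Growth percent derived from ODtzero, ODtest and ODctrl.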

HOP-92 = settings: Homo sapiens, HOP-92, 48 h, read-out: growth percent
Outline: as §1

NCI-H23 = settings: Homo sapiens, NCI-H23, 48 h, read-out: growth percent
Outline: as §1

NCI-H322M = settings: Homo sapiens, 48 h, read-out: growth percent
Outline: as §1

NCI-H522 = settings: Homo sapiens, NCI-H522, 48 h, read-out: growth percent
Outline: as §1

HT29 = settings: Homo sapiens, HT-29, 48 h, read-out: growth percent
Outline: as §1

KM12 = settings: Homo sapiens, KM12, 48 h, read-out: growth percent
Outline: as §1

SW-620 = settings: Homo sapiens, SW-620, 48 h, read-out: growth percent
Outline: as §2

SF-268 = settings: Homo sapiens, SF-268, 48 h, read-out: growth percent
Outline: as §1

SF-295 = settings: Homo sapiens, SF-295, 48 h, read-out: growth percent
Outline: as §1

SF-539 = settings: Homo sapiens, SF-539, 48 h, read-out: growth percent
Outline: as §2

SNB-75 = settings: Homo sapiens, SNB-75, 48 h, read-out: growth percent
Outline: as §2

U251 = settings: Homo sapiens, U-251, 48 h, read-out: growth percent
Outline: as §2

LOX IMVI = settings: Homo sapiens, 48 h, read-out: growth percent
Outline: as §1

MALME-3M = settings: Homo sapiens, 48 h, read-out: growth percent
Outline: as §1

MDA-MB-435 = settings: Homo sapiens, MDA-MB-435, 48 h, read-out: growth percent
Outline: as §1

SK-MEL-2 = settings: Homo sapiens, SK-MEL-2, 48 h, read-out: growth percent
Outline: as §2

SK-MEL-28 = settings: Homo sapiens, SK-MEL-28, 48 h, read-out: growth percent
Outline: as §2

SK-MEL-5 = settings: Homo sapiens, SK-MEL-5, 48 h, read-out: growth percent
Outline: as §2

UACC-257 = settings: Homo sapiens, UACC-257, 48 h, read-out: growth percent
Outline: as §2

UACC-62 = settings: Homo sapiens, UACC-62, 48 h, read-out: growth percent
Outline: as §2

OVCAR-5 = settings: Homo sapiens, OVCAR-5, 48 h, read-out: growth percent
Outline: as §1

NCI/ADR-RES = settings: Homo sapiens, 48 h, read-out: growth percent
Outline: as §1

SK-OV-3 = settings: Homo sapiens, SK-OV-3, 48 h, read-out: growth percent
Outline: as §2

786-0 = settings: Homo sapiens, 786-0, 48 h, read-out: growth percent
Outline: as §1

CAKI-1 = settings: Homo sapiens, CAKI-1, 48 h, read-out: growth percent
Outline: as §1

RXF 393 = settings: Homo sapiens, RXF 393, 48 h, read-out: growth percent
Outline: as §1

SN12C = settings: Homo sapiens, 48 h, read-out: growth percent
Outline: as §2

DU-145 = settings: Homo sapiens, DU-145, 48 h, read-out: growth percent
Outline: as §1

MCF-7 = settings: Homo sapiens, MCF7, 48 h, read-out: growth percent
Outline: as §1

MDA-MB-231 ATCC = settings: Homo sapiens, MDA-MB-231, 48 h, read-out: growth percent
Outline: as §1

HS 578T = settings: Homo sapiens, 48 h, read-out: growth percent
Outline: as §1

BT-549 = settings: Homo sapiens, BT-549, 48 h, read-out: growth percent
Outline: as §1

T-47D = settings: Homo sapiens, T47D, 48 h, read-out: growth percent
Outline: as §2

Compound	activity at 10 µM (CCRF-CEM) [%]	activity at 10 µM (K-562) [%]	activity at 10 µM (RPMI-8226) [%]	activity at 10 µM (SR) [%]	activity at 10 µM (HOP-92) [%]	activity at 10 µM (NCI-H23) [%]	activity at 10 µM (NCI-H322M) [%]	activity at 10 µM (NCI-H522) [%]	activity at 10 µM (HT29) [%]	activity at 10 µM (KM12) [%]	activity at 10 µM (SW-620) [%]	activity at 10 µM (SF-268) [%]	activity at 10 µM (SF-295) [%]	activity at 10 µM (SF-539) [%]	activity at 10 µM (SNB-75) [%]	activity at 10 µM (U251) [%]	activity at 10 µM (LOX IMVI) [%]	activity at 10 µM (MALME-3M) [%]	activity at 10 µM (MDA-MB-435) [%]	activity at 10 µM (SK-MEL-2) [%]	other results
COc1cc(CNC(=O)CCCC/C=C/C(C)C)ccc1OCc1cn(-c2ccc(C)cc2)nn1 [14n, (E)-N-(3-Methoxy-4-((1-(p-tolyl)-1H-1,2,3-triazol-4-yl)methoxy)benzyl)-8-methylnon-6-enamide]	87.3	80	74.1	75.5	83.5	87.9	89.4	62.1	100	96	102	81.7	98.9	100	99.5	81.7	85.1	110	109	91.9	activity at 10 µM (SK-MEL-28): 114%; activity at 10 µM (SK-MEL-5): 86.8%; activity at 10 µM (UACC-257): 88.2%; activity at 10 µM (UACC-62): 70.2%; activity at 10 µM (OVCAR-5): 108%; activity at 10 µM (NCI/ADR-RES): 87.4%; activity at 10 µM (SK-OV-3): 94.4%; activity at 10 µM (786-0): 99.6%; activity at 10 µM (CAKI-1): 88.5%; activity at 10 µM (RXF 393): 102%; activity at 10 µM (SN12C): 89.3%; activity at 10 µM (DU-145): 97%; activity at 10 µM (MCF-7): 96.3%; activity at 10 µM (MDA-MB-231 ATCC): 72.2%; activity at 10 µM (HS 578T): 89.7%; activity at 10 µM (BT-549): 105%; activity at 10 µM (T-47D): 77.4%
COc1cc(CNC(=O)CCCC/C=C/C(C)C)ccc1OCc1cn(-c2cc(OC)c(OC)c(OC)c2)nn1 [14m, (E)-N-(3-Methoxy-4-((1-(3,4,5-trimethoxyphenyl)-1H-1,2,3-triazol-4-yl)methoxy)benzyl)-8-methylnon-6-enamide]	96.3	79.7	79.4	86.6	82.5	90.1	89.1	65.2	87.2	103	102	90.5	105	92	95.2	92.8	94.4	98.5	106	97.6	activity at 10 µM (SK-MEL-28): 108%; activity at 10 µM (SK-MEL-5): 77.5%; activity at 10 µM (UACC-257): 93.6%; activity at 10 µM (UACC-62): 87.8%; activity at 10 µM (OVCAR-5): 109%; activity at 10 µM (NCI/ADR-RES): 91.7%; activity at 10 µM (SK-OV-3): 89.9%; activity at 10 µM (786-0): 108%; activity at 10 µM (CAKI-1): 79.5%; activity at 10 µM (RXF 393): 104%; activity at 10 µM (SN12C): 102%; activity at 10 µM (DU-145): 85.4%; activity at 10 µM (MCF-7): 102%; activity at 10 µM (MDA-MB-231 ATCC): 92.7%; activity at 10 µM (HS 578T): 69%; activity at 10 µM (BT-549): 79.1%; activity at 10 µM (T-47D): 95.8%
CCc1ccc(-n2cc(COc3ccc(CNC(=O)CCCC/C=C/C(C)C)cc3OC)nn2)cc1 [14o, (E)-N-(4-((1-(4-Ethylphenyl)-1H-1,2,3-triazol-4-yl)methoxy)-3-methoxybenzyl)-8-methylnon-6-enamide]	86.8	78.6	74	87.5	86.5	89.5	90.5	65.9	109	100	103	93	100	104	92.6	89.4	89.3	108	107	95.2	activity at 10 µM (SK-MEL-28): 115%; activity at 10 µM (SK-MEL-5): 84%; activity at 10 µM (UACC-257): 86.4%; activity at 10 µM (UACC-62): 71.4%; activity at 10 µM (OVCAR-5): 112%; activity at 10 µM (NCI/ADR-RES): 87.7%; activity at 10 µM (SK-OV-3): 102%; activity at 10 µM (786-0): 100%; activity at 10 µM (CAKI-1): 77.4%; activity at 10 µM (RXF 393): 101%; activity at 10 µM (SN12C): 98.5%; activity at 10 µM (DU-145): 93.8%; activity at 10 µM (MCF-7): 102%; activity at 10 µM (MDA-MB-231 ATCC): 88%; activity at 10 µM (HS 578T): 78%; activity at 10 µM (BT-549): 99.1%; activity at 10 µM (T-47D): 111%
